proCasp7 act – counter-screen for procaspase-3 activators: activators of human procaspase-7 | recombinant procaspase-7, Ac-DEVD-pNA absorbance 405 nm; D23A/D198A/D206A triple mutant, cannot self-cleave; scale: DMSO 0, 5 µM enzyme 100 | activation, % at 8.5 µM | 330,000 compounds, 0.093% hits;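 active means percent activation above the screen-wide mean plus 3 SD, cut at about 25% in these data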
Target sequence (P55210 whole entry D23A/D198A/D206A): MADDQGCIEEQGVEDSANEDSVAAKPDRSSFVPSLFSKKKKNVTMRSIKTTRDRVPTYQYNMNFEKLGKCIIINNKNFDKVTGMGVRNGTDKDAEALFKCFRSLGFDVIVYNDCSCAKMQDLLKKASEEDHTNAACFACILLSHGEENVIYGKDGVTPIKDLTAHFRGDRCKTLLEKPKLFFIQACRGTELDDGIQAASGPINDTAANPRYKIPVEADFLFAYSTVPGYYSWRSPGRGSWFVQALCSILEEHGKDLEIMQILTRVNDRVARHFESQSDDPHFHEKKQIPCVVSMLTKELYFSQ
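Replicates: singlicate. Assay system: Procaspase-7 triple mutant (PC-7 D3A). Signal: 405 nm absorbance of p-nitroaniline. Times: 1 h preincubation, 2 h reaction. Buffer or medium: Zinc-free HEPES pH 7.4 with 300 mM NaCl, 0.01% Triton X-100. Also added: DEVD-pNA substrate. Benchmarks: DMSO wells as 0%, DMSO with 5 µM added PC-7 as 100%.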
MPTP block – blocks calcium-induced mitochondrial swelling; AID 602449; isolated mouse mitochondria, Ca2+ swelling absorbance, 30 min; 360,000 compounds, 1.4% hits; inhibition, % at 10 µM;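 active means inhibition of 50% or more, scaled per plate between neutral and stimulator controls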;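 further: 0% = DMSO wells given calcium and 100% = 1 mM EGTA wells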
GRIN3A LBD mod – modulates the human NR3A ligand-binding domain; 340,000 compounds, 2.5% hits; Tm shift relative to glycine control, % at 25 µM; NR3A LBD differential scanning fluorimetry, Tm shift; 0% = protein alone, 100% = glycine-bound protein; AID 1259313;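 active means melting temperature shift of at least 10% of the positive control shift, at one fixed dose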
aDG glyco up – alpha-DG glycosylation activation | AID 624168 | 360,000 compounds, 0.22% hits | activation, % at 10 µM | Pro5-aDG cells, alpha-DG glycosylation AlphaScreen (IIH6); 0% Pro5, 100% B10-LARGE cell signal;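 active means activation of at least 8% versus controls, or a plate z-score of at least 8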;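 further: Pro5 are CHO cells carrying HIG-tagged alpha-DG that lacks glycosylation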
procasp3 activ – activates human procaspase-3; activation, % at 8.5 µM; recombinant procaspase-3 D3A, Ac-DEVD-pNA absorbance 405 nm; 330,000 compounds, 0.11% hits;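 active means activation above the mean of all tested compounds plus 3 SD, cut at about 21% in these data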;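 further: 0% = DMSO alone and 100% = DMSO wells spiked with extra 5 µM PC-3 D3A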
Target sequence (P42574 whole entry D9A/D28A/D175A): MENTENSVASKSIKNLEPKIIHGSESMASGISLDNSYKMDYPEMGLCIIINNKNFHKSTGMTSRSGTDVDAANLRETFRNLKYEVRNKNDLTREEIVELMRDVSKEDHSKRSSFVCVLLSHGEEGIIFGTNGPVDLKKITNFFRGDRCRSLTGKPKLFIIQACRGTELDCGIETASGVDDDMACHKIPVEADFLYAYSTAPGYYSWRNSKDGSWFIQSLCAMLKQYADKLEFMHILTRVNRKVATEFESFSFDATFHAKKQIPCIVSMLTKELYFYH
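material = Procaspase-3 D3A mutant | probe or stimulus = Ac-DEVD-pNA | compound = single dose, 8.5 µM nominal compound, 0.8% DMSO | timing = 1 h preincubation, 2 h reaction | measured by = 405 nm absorbance of p-nitroaniline, reads at 0 and 120 min | benchmarks = DMSO-only low control, 5 µM PC-3 D3A high control | repeats = singlicate, each compound tested once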
An asterisk follows results filed as active. The list is not random: actives were taken first. Their share in the collection is about 3.7%.

For COCc1c(C(=O)N/N=C/c2c[nH]c3ccccc23)nnn1-c1nonc1N the results were proCasp7 act 2, MPTP block 2, GRIN3A LBD mod 18*, aDG glyco up 0 and procasp3 activ -12.
Screening CC1(Oc2ccc(Cl)cc2)CCN(Cc2ccc(-c3ccccn3)cc2)C1 (configuration not stated) returned MPTP block 0 and aDG glyco up 0.
Screening Cc1cc(C)c2c(=O)n(CC(=O)NCCCN3CCOCC3)sc2n1 returned proCasp7 act -23, MPTP block -2, GRIN3A LBD mod 19*, aDG glyco up 0 and procasp3 activ -31.
O=C(Nc1ccc(Cl)cn1)c1cc2c(s1)-c1ccccc1OC2 was read as proCasp7 act -16, MPTP block 3, GRIN3A LBD mod 15*, aDG glyco up 0 and procasp3 activ -9.
For CSCCC(NS(=O)(=O)c1ccc(Cl)cc1)C(=O)OCC(=O)c1c(C)[nH]c2ccccc12 (configuration not stated) the results were proCasp7 act -6, MPTP block 6, GRIN3A LBD mod 17*, aDG glyco up 0 and procasp3 activ -2.
O=C(NC[C@H]1CCCO1)c1cccc2c1C(=O)c1ccc(-c3ccc(F)cc3OCc3ccccc3)cc1S2(=O)=O was read as proCasp7 act 6, MPTP block 1, GRIN3A LBD mod -4, aDG glyco up 0 and procasp3 activ 6.
For OCC#CCSc1nnc(-c2cccc3ccccc23)o1 the results were proCasp7 act 6, MPTP block 2, GRIN3A LBD mod -2, aDG glyco up 0 and procasp3 activ 5.
For Cc1cccc(C(=O)O/N=C(\N)CS(=O)(=O)c2ccccc2)c1 the results were proCasp7 act 3, MPTP block -1, GRIN3A LBD mod -1, aDG glyco up 0 and procasp3 activ -2.
Screening C[C@H](CO)N1C[C@H](C)[C@@H](CN(C)S(=O)(=O)c2ccc(C#N)cc2)OCc2cn(nn2)CCCC1=O returned MPTP block 0 and aDG glyco up 0.
Screening COc1ccc(-c2cn[nH]c2-c2ccc(OCc3ccc([N+](=O)[O-])cc3)cc2O)cc1OC returned proCasp7 act -2, MPTP block 19, GRIN3A LBD mod 15*, aDG glyco up 0 and procasp3 activ 1.
Screening COc1ccc(NC(=S)Nc2cccc(Cl)c2Cl)cc1OC returned proCasp7 act -16, MPTP block 0, GRIN3A LBD mod 0, aDG glyco up 0 and procasp3 activ -8.
`O=C(N/N=C/c1c[nH]c2ccc(Br)cc12)c1ccncc1` gave proCasp7 act -3, MPTP block 0, GRIN3A LBD mod 26*, aDG glyco up 1 and procasp3 activ -11.
For O=C(O)c1ccc(NC(=O)c2cccc(NC(=O)c3cccs3)c2)cc1 the results were proCasp7 act 14, MPTP block 1, GRIN3A LBD mod -10, aDG glyco up 0 and procasp3 activ 8.
O=C(C[C@H]1CC[C@@H](NC(=O)C2CC2)[C@@H](CO)O1)NCc1ccccc1Cl was read as MPTP block 1 and aDG glyco up 0.
Screening CCOC(=O)C1CCN(c2cc(C)nc3cc(-c4cccc(F)c4)nn23)CC1 returned proCasp7 act 31*, MPTP block -1, GRIN3A LBD mod 2, aDG glyco up 0 and procasp3 activ 26*.
O=C(/C=C/c1ccc(Cl)c([N+](=O)[O-])c1)Nc1cccc(NC(=O)c2ccco2)c1 was read as proCasp7 act -4, MPTP block 12, GRIN3A LBD mod 11*, aDG glyco up 0 and procasp3 activ 14.
`Cc1ccc(C(C)C)c(OCc2ccc(C(=O)N/N=C/c3ccc(O)cc3O)cc2)c1` gave proCasp7 act -31, MPTP block 3, GRIN3A LBD mod 26*, aDG glyco up 1 and procasp3 activ -15.
Screening Nc1ccc(N(CCO)CCO)cc1 returned proCasp7 act -21, MPTP block 4, GRIN3A LBD mod 2, aDG glyco up 0 and procasp3 activ -18.
COCCCn1c(SCc2cccc(C(F)(F)F)c2)nc2cc(OC)c(OC)cc2c1=N was read as proCasp7 act -1, MPTP block 11, GRIN3A LBD mod 10*, aDG glyco up 0 and procasp3 activ 3.
`COc1ccc(C)cc1NC(=O)Nc1ccc2c(c1)CCC2` gave proCasp7 act 13, MPTP block 0, GRIN3A LBD mod 11*, aDG glyco up 0 and procasp3 activ 4.
Clc1ccc(C(c2cccs2)N2CCNCC2)cc1 (configuration not stated) was read as MPTP block 3 and aDG glyco up 0.
For O=C(/C=C/c1ccc(Cl)c([N+](=O)[O-])c1)Nc1ccc(NC(=O)c2ccco2)cc1 the results were MPTP block 6, GRIN3A LBD mod 33* and aDG glyco up -1.
Screening O=C(CSc1ncn(-c2ccccc2)n1)Nc1nc(-c2ccccc2)cs1 returned proCasp7 act 6, MPTP block 4, GRIN3A LBD mod 6, aDG glyco up 0 and procasp3 activ -3.
Screening Cc1cccc2c(N=Nc3ccc(S(=O)(=O)Nc4cccc(Cl)c4)cc3[N+](=O)[O-])c(O)[nH]c12 returned proCasp7 act -1, MPTP block 3, GRIN3A LBD mod 13*, aDG glyco up 0 and procasp3 activ 1.
`Cc1ccc2oc(-c3cccc(N)c3)nc2c1` gave proCasp7 act -1, MPTP block 1, GRIN3A LBD mod -11, aDG glyco up 0 and procasp3 activ -6.
Screening Cc1nc2ccc(C(=O)Nc3cccc([N+](=O)[O-])c3)cc2s1 returned proCasp7 act 5, MPTP block -1, GRIN3A LBD mod 21*, aDG glyco up 1 and procasp3 activ -8.
Cc1ccc(S(=O)(=O)N2CCOCC2)cc1NC(=O)CSc1nc2ccccc2c(=O)n1Cc1ccccc1 was read as proCasp7 act 1, MPTP block 1, GRIN3A LBD mod 14*, aDG glyco up 1 and procasp3 activ 0.
Screening C[C@H](O)[C@@H]1CN2CCc3c([nH]c4ccccc34)[C@@H]2C[C@@H]1N(C)C(=O)OCc1ccccc1 returned MPTP block 0 and aDG glyco up 0.
`N#CCC(=O)Nc1ccc(C(=O)OC(C(=O)Nc2cc(C(F)(F)F)ccc2Cl)c2ccccc2)cc1` (configuration not stated) gave proCasp7 act 1, MPTP block 1, GRIN3A LBD mod 29*, aDG glyco up 0 and procasp3 activ -1.
CCCN(CCC)S(=O)(=O)c1ccc(C(=O)Nc2cc3oc4ccccc4c3cc2OC)cc1 was read as proCasp7 act 1, MPTP block 1, GRIN3A LBD mod 2, aDG glyco up 0 and procasp3 activ 5.
For COc1ccc(/C=C/C(=O)OCC(=O)Nc2cccc(S(=O)(=O)NC3=NCCCCC3)c2)cc1 the results were proCasp7 act -9, MPTP block 0, GRIN3A LBD mod 1, aDG glyco up 2 and procasp3 activ 6.
`O=C(NCc1ccc(Cl)cc1)C1CCCN1C(=O)Nc1ccccc1` (configuration not stated) gave proCasp7 act 6, MPTP block -2, GRIN3A LBD mod -2, aDG glyco up 0 and procasp3 activ 4.
For NC(=O)c1cccc(-c2coc3c(C(=O)NC4CCCCC4)cccc23)c1 the results were MPTP block 5 and aDG glyco up 4.

Screening results: PubChem BioAssay, several laboratories
